Residue numbers refer to the chain shown, from its start. Values joined by “and” are separate entries in the source; they are usually repeats but may differ in a detail not shown here. Equal values may be shown once. Read-outs that look alike come from different tables or passages of the source.
Key:
MCF-7 cells = test: Cell viability assay; format: cell-based, human; details: read-out: MCF-7 IC50
T-47D cells = test: Cell viability assay; format: cell-based, human; details: 72 h, read-out: T-47D IC50
T-47D^D538G cells = test: Cell viability assay; format: cell-based, human; details: 72 h, read-out: T-47D^D538G IC50
T-47D^Y537S cells = test: Cell viability assay; format: cell-based, human; details: 72 h, read-out: T-47D^Y537S IC50
LCC-2 cells = test: Cell viability assay on tamoxifen-resistant LCC-2 cells; format: cell-based; details: Homo sapiens, LCC2, read-out: LCC-2 IC50
ERα [1] = target: T1, ERα (Homo sapiens, UniProt P03372); test: cell-based; format: cell-based; details: with 10 nmol/L 17β-estradiol
T1 sequence (P03372 1-595): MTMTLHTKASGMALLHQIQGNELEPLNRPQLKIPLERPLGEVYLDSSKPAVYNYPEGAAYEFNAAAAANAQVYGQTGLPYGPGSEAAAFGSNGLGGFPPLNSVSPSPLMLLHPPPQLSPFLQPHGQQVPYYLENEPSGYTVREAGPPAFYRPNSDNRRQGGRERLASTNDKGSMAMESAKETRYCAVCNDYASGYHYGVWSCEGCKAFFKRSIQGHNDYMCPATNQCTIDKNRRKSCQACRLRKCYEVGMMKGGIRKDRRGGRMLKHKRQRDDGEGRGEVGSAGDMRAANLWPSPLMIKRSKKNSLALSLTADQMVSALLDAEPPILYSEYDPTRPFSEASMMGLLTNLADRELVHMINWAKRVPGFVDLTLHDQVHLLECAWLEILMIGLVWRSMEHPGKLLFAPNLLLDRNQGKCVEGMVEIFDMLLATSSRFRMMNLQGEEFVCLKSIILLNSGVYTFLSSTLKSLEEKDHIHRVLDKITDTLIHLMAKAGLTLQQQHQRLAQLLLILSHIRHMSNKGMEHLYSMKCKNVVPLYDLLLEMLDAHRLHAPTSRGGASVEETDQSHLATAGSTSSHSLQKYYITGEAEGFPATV

ERβ = ERβ (Homo sapiens, UniProt Q92731); test: ER transcriptional activity; format: cell-based; details: with 10 nmol/L 17β-estradiol
Chain of ERβ (Q92731 whole entry): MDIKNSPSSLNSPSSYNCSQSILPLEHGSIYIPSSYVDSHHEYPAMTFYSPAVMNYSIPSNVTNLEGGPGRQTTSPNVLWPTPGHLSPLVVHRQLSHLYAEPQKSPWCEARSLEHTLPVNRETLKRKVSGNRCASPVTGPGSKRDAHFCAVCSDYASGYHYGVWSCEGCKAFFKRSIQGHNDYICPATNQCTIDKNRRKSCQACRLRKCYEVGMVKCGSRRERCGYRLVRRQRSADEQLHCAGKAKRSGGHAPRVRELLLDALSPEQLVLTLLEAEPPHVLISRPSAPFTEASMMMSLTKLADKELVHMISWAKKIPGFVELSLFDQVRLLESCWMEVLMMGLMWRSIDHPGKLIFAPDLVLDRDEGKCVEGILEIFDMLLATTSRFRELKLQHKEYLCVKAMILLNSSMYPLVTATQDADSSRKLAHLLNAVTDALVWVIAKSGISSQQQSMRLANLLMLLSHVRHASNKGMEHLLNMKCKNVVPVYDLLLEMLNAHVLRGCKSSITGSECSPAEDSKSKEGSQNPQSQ

ERα C530S mutant = target: T2, ERα C530S mutant (Homo sapiens, UniProt P03372, C530S); test: Transcriptional activity; format: cell-based; details: HEK-293T^C530S cells, compared with wild type
T2 sequence (P03372 1-595 C530S): T1 sequence (P03372 1-595) with C530S

MCF-7 tumor xenograft = MCF-7 tumor xenograft model in BALB/c nude mice; format: in vivo; details: 2 mg/kg ip every other day, Day 32
How it was run: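 Female BALB/c nude mice (15–18 g, 5 weeks old) received 1 × 10⁷ MCF-7 cells in 100 μL PBS into the right axillary mammary fat pad. Tumour volume (W² × L × 0.5) and body weight were measured every 2 days. Mice were sacrificed on Day 33. Tumours were assessed by IHC (Ki-67, ERα) and ERα Western blot.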

human ERα LBD = target: T3, human ERα LBD (Homo sapiens, UniProt P03372); test: Competitive fluorescence polarization binding assay, ERα; details: for RBA ERα: IC50 estradiol/IC50 compound × 100, estradiol = 100%; for α/β ratio: ratio of RBA ERα to RBA ERβ
T3 sequence (P03372 311-547 limits assumed): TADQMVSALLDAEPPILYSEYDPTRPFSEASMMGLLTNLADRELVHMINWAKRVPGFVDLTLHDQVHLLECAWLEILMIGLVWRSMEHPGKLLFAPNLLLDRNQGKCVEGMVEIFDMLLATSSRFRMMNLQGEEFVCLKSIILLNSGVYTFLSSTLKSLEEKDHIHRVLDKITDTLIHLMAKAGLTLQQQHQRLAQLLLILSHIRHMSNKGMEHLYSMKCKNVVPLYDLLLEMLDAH

human ERβ LBD = human ERβ LBD (Homo sapiens, UniProt Q92731); test: Competitive fluorescence polarization binding assay, ERβ; details: for RBA ERβ: IC50 estradiol/IC50 compound × 100, estradiol = 100%
Chain of human ERβ LBD (Q92731 264-498 limits assumed): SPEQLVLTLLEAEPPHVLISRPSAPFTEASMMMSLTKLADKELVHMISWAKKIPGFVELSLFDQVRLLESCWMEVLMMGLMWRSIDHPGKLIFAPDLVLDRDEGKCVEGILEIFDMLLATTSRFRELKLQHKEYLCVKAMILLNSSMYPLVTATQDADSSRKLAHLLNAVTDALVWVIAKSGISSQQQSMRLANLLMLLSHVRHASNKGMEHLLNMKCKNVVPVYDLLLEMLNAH

ERα [2] = target: T1, ERα; test: Immunoblot analysis of ERα degradation in MCF-7 cells; format: cell-based; details: MCF-7 cells, 1 or 5 μmol/L

SMILES: C[C@]12CC[C@@H]3c4ccc(O)cc4C[C@@H](CCCCCCCCC[S+]([O-])CCCC(F)(F)C(F)(F)F)[C@H]3[C@@H]1CC[C@@H]2O (stereo partly drawn) [Ful, Fulvestrant, reference compound]
- IC50 (MCF-7 cells; Homo sapiens, MCF7, 72 h): 0.14 ± 0.05 µM
- IC50 (T-47D cells; Homo sapiens, T47D): 1.76 ± 0.06 µM
- IC50 (T-47D^D538G cells; Homo sapiens): 3.92 ± 0.22 µM
- IC50 (T-47D^Y537S cells; Homo sapiens): 2.22 ± 0.17 µM
- IC50 (LCC-2 cells): 11 ± 0.45 µM
- Antagonist mode ERα Eff (%E2) (ERα [1]): 80 ± 2 %E2
- Antagonist mode ERβ Eff (%E2) (ERβ): 73 ± 1 %E2
- Effect of C530S mutation on antagonistic activity (ERα C530S mutant): unaffected by this mutation
- TGI (tumor growth inhibition) (MCF-7 tumor xenograft): 79%

SMILES: CC(C)=CC(=O)Nc1ccc(C2=C(c3ccc(O)cc3)C3OC2CC3S(=O)(=O)N(CC(F)(F)F)c2cccc(O)c2)cc1 (stereo not drawn) [Compound 29h, N-(4-(3-(4-Hydroxyphenyl)-5-(N-(3-hydroxyphenyl)-N-(2,2,2-trifluoroethyl)sulfamoyl)-7-oxabicyclo[2.2.1]hept-2-en-2-yl)phenyl)-3-methylbut-2-enamide]
- Ki (human ERα LBD): 0.00035 µM
- RBA ERα (human ERα LBD): 7.89 ± 0.11%
- α/β ratio (human ERα LBD): 17.93
- Ki (human ERβ LBD): 0.0152 µM
- RBA ERβ (human ERβ LBD): 0.44 ± 0.02%
- IC50 (MCF-7 cells; Homo sapiens, MCF7, 72 h): 0.98 ± 0.35 µM
- IC50 (T-47D cells; Homo sapiens, T47D): 3.92 ± 0.01 µM
- IC50 (T-47D^D538G cells; Homo sapiens): 2.84 ± 0.14 µM
- IC50 (T-47D^Y537S cells; Homo sapiens): 2.99 ± 0.22 µM
- ERα degradation (immunoblot) (ERα [2]): effective in inducing ERα degradation

SMILES: CCN(c1ccc(OC)cc1)S(=O)(=O)C1CC2OC1C(c1ccc(O)cc1)=C2c1ccc(NC(=O)C=C(C)C)cc1 (stereo not drawn) [Compound 29j, N-(4-(5-(N-Ethyl-N-(4-methoxyphenyl)sulfamoyl)-3-(4-hydroxyphenyl)-7-oxabicyclo[2.2.1]hept-2-en-2-yl)phenyl)-3-methylbut-2-enamide]
- Ki (human ERα LBD): 0.00063 µM
- RBA ERα (human ERα LBD): 4.36 ± 0.33%
- α/β ratio (human ERα LBD): 8.55
- Ki (human ERβ LBD): 0.0131 µM
- RBA ERβ (human ERβ LBD): 0.51 ± 0.09%
- IC50 (MCF-7 cells; Homo sapiens, MCF7, 72 h): 0.29 ± 0.03 µM
- IC50 (T-47D cells; Homo sapiens, T47D): 7.92 ± 0.19 µM
- IC50 (T-47D^D538G cells; Homo sapiens): 8.25 ± 0.45 µM
- IC50 (T-47D^Y537S cells; Homo sapiens): 12.7 ± 0.53 µM
- ERα degradation (immunoblot) (ERα [2]): effective in inducing ERα degradation

SMILES: CC(C)=CC(=O)Nc1ccc(C2=C(c3ccc(O)cc3)C3CC(S(=O)(=O)N(CC(F)(F)F)c4ccc(O)cc4)C2O3)cc1 (stereo not drawn) [29c′]
- RBA ERα (human ERα LBD): 15.12% and 15.12 ± 0.31%
- α/β ratio (human ERα LBD): 7.37
- Ki (human ERα LBD; read-out: Ki ERα): 0.00018 µM
- RBA ERβ (human ERβ LBD): 2.05 ± 0.45%
- Ki (human ERβ LBD; read-out: Ki ERβ): 0.00325 µM
- IC50 (MCF-7 cells; cell viability, 72 h): 0.95 ± 0.11 µM
- IC50 (T-47D cells; cell viability): 5.52 ± 0.27 µM
- IC50 (T-47D^D538G cells; cell viability): 5 ± 0.36 µM
- IC50 (T-47D^Y537S cells; cell viability): 4.05 ± 0.27 µM
- ERα degradation (immunoblot) (ERα [2]): impaired degradation ability

SMILES: O=C(CCl)Nc1ccc(C2=C(c3ccc(O)cc3)C3CC(S(=O)(=O)Oc4ccccc4)C2O3)cc1 (stereo not drawn) [Compound 28d, Phenyl-6-(4-(2-chloroacetamido)phenyl)-5-(4-hydroxyphenyl)-7-oxabicyclo[2.2.1]hept-5-ene-2-sulfonate]
- Ki (human ERα LBD): 0.0008 µM
- RBA ERα (human ERα LBD): 3.46 ± 0.02%
- α/β ratio (human ERα LBD): 3.76
- Ki (human ERβ LBD): 0.00725 µM
- RBA ERβ (human ERβ LBD): 0.92 ± 0.17%
- IC50 (MCF-7 cells; Homo sapiens, MCF7, 72 h): 0.66 ± 0.12 µM
- IC50 (T-47D cells; Homo sapiens, T47D): 13.3 ± 0.77 µM
- IC50 (T-47D^D538G cells; Homo sapiens): > 31 µM
- IC50 (T-47D^Y537S cells; Homo sapiens): > 31 µM
